T cruzi growth-1: T. cruzi proliferation inhibition. T. cruzi beta-gal in NIH3T3, GalScreen luminescence, 90 h. AID 624255. actives 5.9% (n = 77,000). inhibition, % at 8.34 µM;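 active = mean inhibition above about 93%, with at least 55% of replicates each passing it, limit read from the data, passing the limit was not always enough; inconclusive = only one of those two conditions holds; inactive = neither condition holds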
KDM4C inh: KDM4C (human) demethylase inhibition; AID 720574; actives 0.15% (n = 96,000); GST-KDM4C 2-372, H3K9me3 peptide, LANCE TR-FRET; inhibition, % at 12.5 µM; Q9H3R0;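 active = mean replicate inhibition above about 25%, with at least 55% of replicates also reaching it, limit read from the data, passing the limit was not always enough; inconclusive = only one of those two conditions met; inactive = neither condition met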
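Test system: N-terminal GST-fused human GASC-1 (KDM4C) fragment, residues 2-372; quantity: GASC-1 enzyme at 10 nM final in reaction; dosing: single dose; schedule: 30 min demethylation and 1 h detection at room temperature; signal: LANCE TR-FRET, excitation 340 nm, emissions 618 and 671 nm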
IDH1 R132H inh: inhibitors of human IDH1 R132H; O75874; IDH1 R132H reductase, diaphorase/resazurin fluorescence, 60 min; inhibition, % at 10 µM; actives 0.18% (n = 70,000); AID 624101; in the data active = inhibition above about 34%; inconclusive = no clear call, values can overlap the other calls; inactive = below about 11%
Target sequence (O75874 whole entry R132H): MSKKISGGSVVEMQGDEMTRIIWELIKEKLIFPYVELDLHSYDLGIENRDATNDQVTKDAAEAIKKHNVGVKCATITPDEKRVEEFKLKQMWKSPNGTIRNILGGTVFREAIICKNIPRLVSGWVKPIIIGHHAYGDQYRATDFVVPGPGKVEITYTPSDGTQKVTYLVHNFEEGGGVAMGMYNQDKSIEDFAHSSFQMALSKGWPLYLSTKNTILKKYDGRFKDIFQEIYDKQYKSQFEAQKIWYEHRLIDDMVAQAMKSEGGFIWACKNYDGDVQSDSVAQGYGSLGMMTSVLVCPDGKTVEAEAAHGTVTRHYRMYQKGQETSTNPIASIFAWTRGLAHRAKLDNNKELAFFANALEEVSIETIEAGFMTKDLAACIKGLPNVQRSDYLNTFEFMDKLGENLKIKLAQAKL
T cruzi growth-2: Trypanosoma cruzi proliferation inhibition; shares compounds with T cruzi growth-1; inhibition, % at 8.35 µM; T. cruzi beta-gal in NIH3T3, GalScreen luminescence, 90 h; actives 72% (n = 5,600);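 active = mean replicate inhibition above about 95% and at least 55% of replicates individually reaching it, limit read from the data; inconclusive = only one of the two criteria is met; inactive = neither criterion is met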
T cruzi growth-3: blocks T. cruzi growth in NIH3T3 host cells. inhibition, % at 2.09 µM. AID 651740. actives 21% (n = 5,600). T. cruzi beta-gal in NIH3T3, GalScreen luminescence, 90 h. shares compounds with T cruzi growth-1;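 active = mean inhibition above about 95%, with at least 55% of replicates also reaching it, limit read from the data; inconclusive = meets just one of the two conditions; inactive = meets neither condition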
NIH3T3 tox: NIH/3T3 (mouse) viability loss; shares compounds with T cruzi growth-1; NIH/3T3 viability, CellTiter-Glo ATP luminescence, 90 h; cytotoxicity (signal decrease), % at 8.35 µM; actives 14% (n = 5,600); AID 651742;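 active = mean signal decrease across replicates above about 35% based on untreated-well scatter, with enough replicates individually passing, limit read from the data; inconclusive = no rule stated though some were filed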
3T3 cytotox 2: cytotoxicity in mouse NIH/3T3 fibroblasts | shares compounds with T cruzi growth-1 | NIH/3T3 viability, CellTiter-Glo ATP luminescence, 90 h | inhibition, % at 24.9 µM | actives 56% (n = 5,600);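 active = mean loss of cell viability signal at or above a set limit, and enough replicates individually reaching it; inconclusive = meets only the mean limit or only the replicate share; inactive = meets neither condition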
Large screens that a line does not name were inactive (follow-up assays come after a bar, where shown). Many of the other results were omitted from the sample, so hits are more common in it than they were.

C[C@@H](O)C#Cc1ccc([C@@H]2[C@H](CO)N3CCCCN(C(=O)c4ccncc4)C[C@@H]23)cc1	none (no result: IDH1 R132H inh)
N#C[C@H]1[C@H](c2ccc(C#CC3CC3)cc2)[C@@H](CO)N1S(=O)(=O)c1ccccc1	T cruzi growth-1 97 (no result: IDH1 R132H inh) | T cruzi growth-2 100 | T cruzi growth-3 103 | NIH3T3 tox inactive | 3T3 cytotox 2 inactive
COc1ccccc1-n1c(SCC(=O)N(c2ccccc2)c2ccccc2)nc2ccccc2c1=O	none (no result: T cruzi growth-1, KDM4C inh)
CCCC#Cc1ccc2c(c1)O[C@H](CN(C)C(=O)NCCC)[C@H](C)CN([C@H](C)CO)S2(=O)=O	none
COCC(=O)Nc1ccc2c(c1)C(=O)N(C)C[C@@H](OC)[C@H](C)CN(Cc1ccncc1)[C@H](C)CO2	none
O=C(Nc1ccc(F)cc1)N1CCCCN2[C@H](C1)[C@H](c1ccc(-c3ccccc3F)cc1)[C@@H]2CO	T cruzi growth-1 inconclusive (no result: KDM4C inh, IDH1 R132H inh) | T cruzi growth-2 109 | T cruzi growth-3 inactive | NIH3T3 tox inactive | 3T3 cytotox 2 65
COc1ccc(NC(=O)CN(c2ccc(Br)c(C)c2)S(C)(=O)=O)cc1OC	none (no result: T cruzi growth-1, KDM4C inh)
CN(C)c1ccc2c(c1)[C@@H]1C[C@@H](CC(=O)N3CCCCC3)O[C@H](CO)[C@@H]1O2	none (no result: T cruzi growth-1, IDH1 R132H inh)
Cc1cccc(C)c1OCC(=O)Nc1ccccc1C(=O)Nc1ccc(C(=O)O)cc1	none (no result: T cruzi growth-1, KDM4C inh)
COc1ccc(C#Cc2cnc3c(c2)C(=O)N([C@H](C)CO)C[C@@H](C)[C@@H](CN(C)C)O3)cc1	none
Cc1noc(C)c1S(=O)(=O)Nc1ccc2c(c1)C(=O)N([C@@H](C)CO)C[C@H](C)[C@H](CN(C)Cc1ccc(C(F)(F)F)cc1)OCCCC[C@H](C)O2	T cruzi growth-1 100 (no result: IDH1 R132H inh) | T cruzi growth-2 96 | T cruzi growth-3 inactive | NIH3T3 tox inactive | 3T3 cytotox 2 105
Nc1cc(N)nc(SCC(=O)Nc2ccc3ccccc3c2)n1	none (no result: T cruzi growth-1, KDM4C inh)
CO[C@@H]1CN(C)C(=O)c2cc(NC(=O)c3nc4ccccc4s3)ccc2OC[C@H](C)N(Cc2ccncc2)C[C@H]1C	none (no result: KDM4C inh)
C[C@@H]1CCCCO[C@H](CN(C)C(=O)Nc2ccccc2)[C@H](C)CN([C@@H](C)CO)C(=O)c2cc(NC(=O)Nc3ccccc3)ccc2O1	none
Cc1cc(C)c(OCC(=O)Nc2ccccc2C#N)c(Br)c1	none (no result: T cruzi growth-1, KDM4C inh)
COc1cc(OC)c(C2=NOC(C(=O)Nc3c(C)nn(Cc4ccc(F)cc4)c3C)C2)cc1Cl (centres undefined)	none (no result: T cruzi growth-1, KDM4C inh)
CCOc1ccc(NC(=O)Cn2cnc3sc(C(N)=O)c(C)c3c2=O)cc1	none (no result: T cruzi growth-1, KDM4C inh)
COc1ccc(S(=O)(=O)N2CC[C@H]3[C@H](CO)Nc4ccc(C#Cc5ccccc5OC)cc4[C@H]32)cc1	none (no result: T cruzi growth-1, IDH1 R132H inh)
C[C@@H]1CN([C@@H](C)CO)S(=O)(=O)c2ccc(-c3ccc(F)cc3)cc2O[C@@H]1CN(C)C(=O)Nc1ccccc1F	T cruzi growth-1 98 | T cruzi growth-2 102 | T cruzi growth-3 inactive | NIH3T3 tox inactive | 3T3 cytotox 2 inactive
O=C(C[C@@H]1CC[C@H]2[C@@H](COC[C@H](O)CN2Cc2ccc3c(c2)OCO3)O1)Nc1ccc(-c2ccccc2)cc1	T cruzi growth-1 inconclusive (no result: IDH1 R132H inh) | T cruzi growth-2 103 | T cruzi growth-3 inactive | NIH3T3 tox inactive | 3T3 cytotox 2 92
C[C@H]1CCCCO[C@H](CN(C)C(=O)Nc2ccc3c(c2)OCO3)[C@@H](C)CN([C@@H](C)CO)C(=O)c2cc(NC(=O)C3CCCCC3)ccc2O1	none
CN1C(=O)c2cc(NC(=O)c3ccc(Cl)cc3)ccc2OC[C@H]2O[C@H](CC(=O)NCc3cccc(F)c3)CC[C@@H]21	none (no result: IDH1 R132H inh)
O=C(Nc1ccc(Cl)cc1)N1C[C@H]2[C@@H](c3ccccc31)[C@H](CO)N2CC1CCCCC1	none (no result: IDH1 R132H inh)
C[C@@H]1O[C@@H](O[C@@H]2[C@@H](O)[C@H](C)O[C@@H](OC[C@H]3O[C@@H](Oc4c(-c5ccc(O)cc5)oc5cc(O)cc(O)c5c4=O)[C@H](O)[C@@H](O)[C@H]3O)[C@@H]2O)[C@H](O)[C@H](O)[C@H]1O	none (no result: T cruzi growth-1, KDM4C inh)
COc1ccc(S(=O)(=O)Nc2ccc3c(c2)C(=O)N([C@H](C)CO)C[C@H](C)[C@H](CN(C)C(=O)Nc2ccccc2)OCCCC[C@H](C)O3)cc1	T cruzi growth-1 99 | T cruzi growth-2 108 | T cruzi growth-3 inactive | NIH3T3 tox inactive | 3T3 cytotox 2 inactive
COc1ccc(-c2ccc([C@H]3[C@@H](C#N)N(C(=O)C4CCCC4)[C@@H]3CO)cc2)cc1	T cruzi growth-1 106 (no result: IDH1 R132H inh) | T cruzi growth-2 inactive | T cruzi growth-3 inactive | NIH3T3 tox inactive | 3T3 cytotox 2 inactive
